Source: ChEMBL document CHEMBL1144886, “Structure-based design, synthesis, and antimicrobial activity of indazole-derived SAH/MTA nucleosidase inhibitors” (J Med Chem, 2003)
Values after ≈ are worked out from the molar mass of the structure shown.

Columns and labels:
[1] = molecular target: 5'-methylthioadenosine/S-adenosylhomocysteine nucleosidase (Escherichia coli O157:H7, UniProt P0AF14); assay: Inhibition of Escherichia coli S-adenosyl homocysteine/methylthioadenosine nucleosidase (MTA/SAH nucleosidase)
Outline: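 Recombinant His-tagged E. coli enzyme (IPTG-induced in E. coli, IMAC-purified), 50 pM, incubated 10 min at room temperature with 2.5 μM MTA and inhibitor at 0.005–100 μM; 200 μL final volume. Reaction stopped with TFA. Remaining MTA quantified by RP-HPLC (C8) peak integration, and turnover plotted for IC50. Ki derived using Km 1.0 μM for MTA.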

Streptococcus pyogenes = assay: Minimum inhibitory concentration against Streptococcus pyogenes; type: functional
Neisseria meningitidis = assay: Minimum inhibitory concentration against Neisseria meningitidis; type: functional
Streptococcus pneumoniae = assay: Minimum inhibitory concentration against Streptococcus pneumoniae; type: functional

5'-methylthioadenosine/S-adenosylhomocysteine nucleosidase, sequence (P0AF14 whole entry): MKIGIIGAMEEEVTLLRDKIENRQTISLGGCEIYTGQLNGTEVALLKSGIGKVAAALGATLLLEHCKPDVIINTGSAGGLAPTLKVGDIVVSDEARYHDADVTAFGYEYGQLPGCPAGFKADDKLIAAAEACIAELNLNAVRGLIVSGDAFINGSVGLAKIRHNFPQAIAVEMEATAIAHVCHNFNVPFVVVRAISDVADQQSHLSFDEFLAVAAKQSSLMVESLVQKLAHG

Row | Compound | Ki [1] | MIC (Streptococcus pyogenes) | MIC (Neisseria meningitidis) | MIC (Streptococcus pneumoniae)
1 | CC(C)CNc1cc(NS(=O)(=O)c2cccc(-c3cccc(CCO)c3)c2)cc2c(Cl)[nH]nc12 | 25 nM |  |  | 
2 | Cc1n[nH]c2ccc(NS(=O)(=O)c3ccc(Cl)cc3)cc12 | 4000 nM |  |  | 
3 | CN(C)c1cccc2c(S(=O)(=O)Nc3ccc4c[nH]nc4c3)cccc12 | 1000 nM |  |  | 
4 | Cc1n[nH]c2c(NCC(C)C)cc(NS(=O)(=O)c3cccc(-c4ccccc4)c3)cc12 | 498 nM |  |  | 
5 | Cc1nccc(-c2cccc(S(=O)(=O)Nc3cc(NCC(C)C)c4[nH]nc(C)c4c3)c2)n1 | 191 nM |  |  | 
6 | O=S(=O)(Nc1cc(NCc2ccccc2)c2[nH]nc(Cl)c2c1)c1ccc(Cl)cc1 | 1800 nM |  |  | 
7 | Cc1nccc(-c2cccc(S(=O)(=O)Nc3cc(NCC(C)C)c4n[nH]c(Cl)c4c3)c2)n1 | 36 nM |  |  | 
8 | CN(C)c1cccc2c(S(=O)(=O)Nc3ccc4[nH]ncc4c3)cccc12 | 2800 nM |  |  | 
9 | CSc1cccc(-c2cccc(S(=O)(=O)Nc3cc(NCC(C)C)c4[nH]nc(Cl)c4c3)c2)c1 | 17 nM |  |  | 
10 | Cc1cc(-c2cccc(S(=O)(=O)Nc3cc(NCC(C)C)c4n[nH]c(Cl)c4c3)c2)ccc1Cl | 3.9 nM | 7.5 µM (≈ 3.78 µg/mL) | 7.5 µM (≈ 3.78 µg/mL) | 7.5 µM (≈ 3.78 µg/mL)
11 | Cc1cc(-c2cccc(S(=O)(=O)Nc3cc(NCC(C)C)c4n[nH]c(Cl)c4c3)c2)ccc1F | 14.6 nM |  |  | 
12 | CC(C)CNc1cc(NS(=O)(=O)c2cccc(-c3ccc(Cl)c(Cl)c3)c2)cc2c(Cl)[nH]nc12 | 1.6 nM | 7.5 µM (≈ 3.93 µg/mL) | 1.88 µM (≈ 0.982 µg/mL) | 7.5 µM (≈ 3.93 µg/mL)
13 | O=S(=O)(Nc1cc(NCCc2ccccc2)c2[nH]nc(Cl)c2c1)c1ccc(Cl)cc1 | 2300 nM |  |  | 
14 | O=S(=O)(Nc1cc(NCC2CC2)c2[nH]nc(Cl)c2c1)c1ccc(Cl)cc1 | 500 nM |  |  | 
15 | CC(C)CNc1cc(NS(=O)(=O)c2cccc(-c3ccncc3)c2)cc2c(Cl)[nH]nc12 | 52 nM | > 20 µM | 10 µM (≈ 4.56 µg/mL) | 
16 | Cc1cccc(-c2cccc(S(=O)(=O)Nc3cc(NCC(C)C)c4n[nH]c(Cl)c4c3)c2)c1 | 36 nM |  |  | 
17 | CC(C)CNc1cc(NS(=O)(=O)c2cccc(-c3ccc(Cl)cc3)c2)cc2c(Cl)[nH]nc12 | 12.5 nM | 1.25 µM (≈ 0.612 µg/mL) | 2.5 µM (≈ 1.22 µg/mL) | 2.5 µM (≈ 1.22 µg/mL)
18 | CC(C)CNc1cc(NS(=O)(=O)c2cccc(-c3cnc4ccccc4c3)c2)cc2c(Cl)[nH]nc12 | 10.8 nM |  |  | 
19 | CCNc1cc(NS(=O)(=O)c2ccc(Cl)cc2)cc2c(Cl)[nH]nc12 | 2700 nM |  |  | 
20 | CC(C)(C)CCNc1cc(NS(=O)(=O)c2ccc(Cl)cc2)cc2c(Cl)[nH]nc12 | 6500 nM |  |  | 

Row | Compound | Ki [1] | MIC (Streptococcus pyogenes) | MIC (Neisseria meningitidis) | MIC (Streptococcus pneumoniae)
21 | Cc1n[nH]c2c(NCC(C)C)cc(NS(=O)(=O)c3cccc(-c4ccncc4)c3)cc12 | 240 nM |  |  | 
22 | Cc1n[nH]c2c(NCC(C)C)cc(NS(=O)(=O)c3cccc(-c4cccc(C(F)(F)F)c4)c3)cc12 | 20 nM | > 20 µM | 20 µM (≈ 10.1 µg/mL) | 
23 | CC(C)CNc1cc(NS(=O)(=O)c2cccc(-c3ccccc3)c2)cc2c(Cl)[nH]nc12 | 94 nM | > 20 µM | 2.5 µM (≈ 1.14 µg/mL) | 
24 | CC(C)CNc1cc(NS(=O)(=O)c2cccc(-c3ccc(F)c(F)c3)c2)cc2c(Cl)[nH]nc12 | 8.1 nM |  |  | 
25 | CC(=O)Nc1cc(NS(=O)(=O)c2ccc(Cl)cc2)cc2c(Cl)[nH]nc12 | 11000 nM | 7.5 µM (≈ 2.99 µg/mL) | 5 µM (≈ 2 µg/mL) | 5 µM (≈ 2 µg/mL)
26 | CN(C)c1cccc2c(S(=O)(=O)Nc3ccc4[nH]nc(Cl)c4c3)cccc12 | 22000 nM |  |  | 
27 | Cc1cc(-c2cccc(S(=O)(=O)Nc3cc(NCC(C)C)c4n[nH]c(Cl)c4c3)c2)ccn1 | 28.5 nM |  |  | 
28 | CCc1cccc(-c2cccc(S(=O)(=O)Nc3cc(NCC(C)C)c4[nH]nc(C)c4c3)c2)c1 | 125 nM |  |  | 
29 | Cc1cccc(-c2cccc(S(=O)(=O)Nc3cc(NCC(C)C)c4[nH]nc(C)c4c3)c2)c1 | 100 nM | > 20 µM | 20 µM (≈ 8.97 µg/mL) | 
30 | Cc1n[nH]c2ccc(NS(=O)(=O)c3cccc4c(N(C)C)cccc34)cc12 | 64000 nM |  |  | 
31 | O=S(=O)(Nc1ccc2[nH]nc(Cl)c2c1)c1ccc(Cl)cc1 | 5200 nM |  |  | 
32 | CC(C)CNc1cc(NS(=O)(=O)c2ccc(Cl)cc2)cc2c(Cl)[nH]nc12 | 760 nM | > 20 µM | 5 µM (≈ 2.07 µg/mL) | 
33 | CC(C)CNc1cc(NS(=O)(=O)c2cccc(-c3ccc(F)c(Cl)c3)c2)cc2c(Cl)[nH]nc12 | 3.4 nM | 3.75 µM (≈ 1.9 µg/mL) | 1.88 µM (≈ 0.951 µg/mL) | 3.75 µM (≈ 1.9 µg/mL)
34 | CC(C)CNc1cc(NS(=O)(=O)c2cccc(-c3cccc(C(F)(F)F)c3)c2)cc2c(Cl)[nH]nc12 | 11 nM |  |  | 
35 | CC(C)=CCNc1cc(NS(=O)(=O)c2ccc(Cl)cc2)cc2c(Cl)[nH]nc12 | 2200 nM |  |  | 
36 | CC(C)CNc1cc(NS(=O)(=O)c2cccc(-c3ccc(C(F)(F)F)cc3)c2)cc2c(Cl)[nH]nc12 | 13 nM | > 20 µM | 5 µM (≈ 2.61 µg/mL) | 
37 | CC(C)CCNc1cc(NS(=O)(=O)c2ccc(Cl)cc2)cc2c(Cl)[nH]nc12 | 4900 nM |  |  | 
38 | O=S(=O)(Nc1ccc2c[nH]nc2c1)c1ccc(Cl)cc1 | 17000 nM |  |  | 
39 | CC(C)(C)CNc1cc(NS(=O)(=O)c2ccc(Cl)cc2)cc2c(Cl)[nH]nc12 | 1200 nM |  |  | 
40 | O=S(=O)(Nc1ccc2[nH]ncc2c1)c1ccc(Cl)cc1 | 27000 nM |  |  | 
